Source: ChEMBL document CHEMBL1828626, “Thiazolyl N-benzyl-substituted acetamide derivatives: synthesis, Src kinase inhibitory and anticancer activities” (2011)
Calls of active or inactive are those of the source. No cut-off for these calls is given here.

Columns and labels:
SYF = test: Inhibition of constitutively active human c-Src527F mutant-induced growth inhibition in src, yes and fyn-deficient mouse SYF cells after 2 days by MTT assay; type: cell-based
Method in brief: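 SYF cells (Src/Yes/Fyn knockout) re-expressing c-Src527F were plated at 3500 cells/well in DMEM/10% FBS overnight. Compound was added as a 5-point 2-fold serial dilution in triplicate for 2 days at 37 °C, 5% CO2. GI50 comes from growth % = (T−T0)/(C−T0) × 100, with T0 from day-zero wells.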

NIH3T3 = test: Inhibition of constitutively active human c-SRC527F mutant-induced growth inhibition in mouse NIH3T3 cells after 3 days by MTT assay; type: cell-based
Method in brief: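 NIH3T3 cells carrying constitutively active human c-Src527F were seeded at 4500 cells/well in DMEM/10% FBS and left overnight. They were then exposed for 3 days at 37 °C to a 5-point 2-fold dilution series (n = 3). Growth % = (T−T0)/(C−T0) × 100; GI50 taken from curves.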

HT-29 = test: Antiproliferative activity against c-Src overexpressing human HT-29 cells at 50 uM after 24 to 72 hrs relative to control; type: functional
Method in brief: (§1)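 Cells cultured in EMEM (HT-29, BT-20) or RPMI (CCRF-CEM) with 10% FBS at 37 °C, 5% CO2. Seeded at 5000 cells/well and treated 72 h after seeding with 50 μM compound, in triplicate, for 24-72 h. CellTiter 96 AQueous One reagent added for 1 h; formazan A490. Survival is (treated − medium blank)/(untreated control − blank) × 100%.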

CCRF-CEM [1] = test: Antiproliferative activity against human CCRF-CEM cells at 50 uM after 72 hrs relative to control; type: functional; method in brief: as §1
BT-20 [2] = test: Antiproliferative activity against human BT20 cells at 50 uM after 72 hrs relative to control; type: functional; method in brief: as §1
CCRF-CEM [3] = test: Antiproliferative activity against human CCRF-CEM cells at 10 uM after 72 hrs relative to control; type: functional, cell-based
Method in brief: (§2)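 BT-20 in EMEM or CCRF-CEM in RPMI, with 10% FBS, at 37 °C, 5% CO2. Seeded at 5000 cells/well and exposed 72 h after seeding to 10 μM agent, in triplicate. Readout is CellTiter 96 AQueous One, 1 h, A490. Growth is given as percent of untreated control after medium-blank subtraction.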

BT-20 [4] = test: Antiproliferative activity against human BT20 cells at 10 uM after 72 hrs relative to control; type: functional, cell-based; method in brief: as §2

Row | SMILES | GI50 (SYF) | GI50 (NIH3T3) | Activity (HT-29) | Activity (CCRF-CEM [1]) | Activity (BT-20 [2]) | Activity (CCRF-CEM [3]) | Activity (BT-20 [4])
1 | Cc1ccc(CNC(=O)Cc2csc(-c3ccc(OCCN4CCOCC4)cc3)n2)cc1 | 7.23 µM | 4.76 µM | 54% | 61% | – | – | –
2 | O=C(Cc1csc(-c2ccc(OCCN3CCOCC3)cc2)n1)NCc1ccccc1 | 2.3 µM | 1.34 µM | – | 30% | 30% | – | –
3 | COc1cccc2c1C(=O)c1c(O)c3c(c(O)c1C2=O)C[C@@](O)(C(=O)CO)C[C@@H]3O[C@H]1C[C@H](N)[C@H](O)[C@H](C)O1 | – | – | – | – | – | Active | Active
4 | O=C(Cc1csc(-c2ccc(OCCN3CCOCC3)cc2)n1)NCc1ccc(F)cc1 | 2.51 µM | 1.49 µM | 54% | 71% | – | – | –
5 | O=C(Cc1ccc(-c2ccc(OCCN3CCOCC3)cc2)cn1)NCc1ccccc1 | 0.039 µM | 0.023 µM | – | – | – | – | –
6 | O=C(Cc1csc(-c2ccc(OCCN3CCOCC3)cc2)n1)NCc1ccc(Cl)c(Cl)c1 | 12.5 µM | 12.3 µM | 54% | 69% | – | – | –
7 | O=C(Cc1csc(-c2ccc(OCCN3CCOCC3)cc2)n1)NCc1ccccc1Cl | 13 µM | 7.93 µM | – | 30% | 30% | – | –
